Source: ChEMBL document CHEMBL1212762, “In vivo activity of ceftobiprole in murine skin infections due to Staphylococcus aureus and Pseudomonas aeruginosa” (Antimicrob Agents Chemother, 2010)

What was measured:
[1] = test system: Pseudomonas aeruginosa; assay: Antimicrobial activity against Pseudomonas aeruginosa OC 4351 infected in immunocompromized SKH1 mouse assessed as lesion volume at 1.6 mg/kg/day, sc measured after 48 hrs postinfection (reference value: 2234 mm3); format: functional; settings: route subcutaneous
[2] = test system: Pseudomonas aeruginosa; assay: Antimicrobial activity against Pseudomonas aeruginosa OC 4354 infected in immunocompromized SKH1 mouse assessed as lesion volume at 6.2 mg/kg/day, sc measured after 48 hrs postinfection (reference value: 2195 mm3); format: functional; settings: route subcutaneous
[3] = test system: Pseudomonas aeruginosa; assay: Antimicrobial activity against Pseudomonas aeruginosa OC 4354 infected in immunocompromized SKH1 mouse assessed as lesion volume at 100 mg/kg/day, sc measured after 48 hrs postinfection (reference value: 2195 mm3); format: functional; settings: route subcutaneous
[4] = test system: Pseudomonas aeruginosa; assay: Antimicrobial activity against Pseudomonas aeruginosa OC 4351 infected in immunocompromized SKH1 mouse assessed as log change in bacterial colony forming unit at 100 mg/kg/day, sc; format: functional; settings: route subcutaneous
Summary of the method: (§1)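 Female SKH1 hairless mice made neutropenic with ip cyclophosphamide (150 mg/kg 5 days and 100 mg/kg 1 day before infection). 0.2 ml s.c. Cytodex bead (0.1% vol/vol) inoculum in BHI: OC 4351 left flank, OC 4354 right flank. Drug s.c. at 1, 3, 25, 27 h postinfection. Killed at 48 h; skin homogenised in saline, plated on TSA 18 h 37°C; Δlog CFU/g versus inoculum. 5 mice/dose, run twice.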

[5] = test system: Pseudomonas aeruginosa; assay: Antimicrobial activity against Pseudomonas aeruginosa OC 4354 infected in immunocompromized SKH1 mouse assessed as log change in bacterial colony forming unit at 1.6 mg/kg/day, sc; format: functional; settings: route subcutaneous; summary of the method: as §1
[6] = test system: Pseudomonas aeruginosa; assay: Antimicrobial activity against Pseudomonas aeruginosa OC 4354 infected in immunocompromized SKH1 mouse assessed as log change in bacterial colony forming unit at 25 mg/kg/day, sc; format: functional; settings: route subcutaneous; summary of the method: as §1
[7] = fT>MIC in Staphylococcus aureus Smith OC 4172 infected sc dosed SKH1 mouse at 50 mg/kg, sc administered twice at 1 and 3 hrs after infection; format: functional; settings: route subcutaneous
[8] = fT>MIC in Pseudomonas aeruginosa OC 4351 infected sc dosed SKH1 mouse at 50 mg/kg, sc administered twice at 1 and 3 hrs after infection; format: functional; settings: route subcutaneous
[9] = fT>MIC in Staphylococcus aureus OC 4172 infected sc dosed SKH1 mouse administered in 24 hrs dosing interval; format: functional
Summary of the method: (§2)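 Plasma levels came from female hairless SKH1 mice given single s.c. doses at the nape 24 h after flank s.c. infection with Cytodex beads. S. aureus work used immunocompetent mice. P. aeruginosa work used mice made neutropenic with cyclophosphamide i.p., 150 mg/kg at day −5 and 100 mg/kg at day −1. Drug assayed by HPLC with diode-array detection. Noncompartmental analysis.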

[10] = fT>MIC in Staphylococcus aureus OC 8525 infected sc dosed SKH1 mouse administered in 24 hrs dosing interval; format: functional; summary of the method: as §2
[11] = fT>MIC in Pseudomonas aeruginosa OC 4354 infected sc dosed SKH1 mouse administered in 24 hrs dosing interval; format: functional; summary of the method: as §2
[12] = Half life in immunocompromized SKH1 mouse plasma at 50 mg/kg, sc; format: ADME, organism-based; design: dose 50 mg/kg, route subcutaneous
[13] = Half life in immunocompromized SKH1 mouse skin at 50 mg/kg, sc; format: ADME, organism-based, Zone of skin; design: dose 50 mg/kg, route subcutaneous
Summary of the method: (§3)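 Female SKH1 hairless mice, immunocompetent or cyclophosphamide-neutropenic, infected s.c. with MRSA OC 8525 or P. aeruginosa OC 4354 on the Cytodex beads (left flank), sterile beads on the right. Single dose 24 h later: s.c. at the nape, or linezolid 50 mg/kg oral. Plasma and skin (DMSO homogenate) sampled over time, HPLC with diode array.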

[14] = test system: Plasma; assay: fCmax in immunocompromized SKH1 mouse plasma at 50 mg/kg, sc; format: ADME, organism-based; design: dose 50 mg/kg, route subcutaneous; settings: in vivo; summary of the method: as §3
[15] = test system: Zone of skin; assay: fCmax in immunocompromized SKH1 mouse skin at 50 mg/kg, sc; format: ADME, organism-based; design: dose 50 mg/kg, route subcutaneous; settings: in vivo; summary of the method: as §3
[16] = test system: Plasma; assay: fAUC (0-infinity) in immunocompromized SKH1 mouse plasma at 50 mg/kg, sc; format: ADME, organism-based; design: dose 50 mg/kg, route subcutaneous; settings: in vivo; summary of the method: as §3
[17] = test system: Staphylococcus aureus; assay: Antimicrobial activity against methicillin-susceptible Staphylococcus aureus OC 4172 assessed as inhibition of growth by broth microdilution method; format: functional
[18] = Half life in immunocompetent SKH1 mouse plasma at 12.5 mg/kg, sc; format: ADME, organism-based; design: dose 12.5 mg/kg, route subcutaneous; summary of the method: as §3
[19] = Tmax in immunocompetent SKH1 mouse plasma at 12.5 mg/kg, sc; format: ADME, organism-based; design: dose 12.5 mg/kg, route subcutaneous; summary of the method: as §3
[20] = Tmax in immunocompetent SKH1 mouse skin at 50 mg/kg, sc; format: ADME, organism-based, Zone of skin; design: dose 50 mg/kg, route subcutaneous; summary of the method: as §3
[21] = Tmax in Staphylococcus aureus infected immunocompetent SKH1 mouse skin at 50 mg/kg, sc; format: ADME, organism-based, Zone of skin; design: dose 50 mg/kg, route subcutaneous; summary of the method: as §3
[22] = test system: Plasma; assay: fCmax in immunocompetent SKH1 mouse plasma at 12.5 mg/kg, sc; format: ADME, organism-based; design: dose 12.5 mg/kg, route subcutaneous; settings: in vivo; summary of the method: as §3
[23] = test system: Zone of skin; assay: fCmax in immunocompetent SKH1 mouse skin at 50 mg/kg, sc; format: ADME, organism-based; design: dose 50 mg/kg, route subcutaneous; settings: in vivo; summary of the method: as §3
[24] = test system: Plasma; assay: fAUC (0-infinity) in immunocompetent SKH1 mouse plasma at 12.5 mg/kg, sc; format: ADME, organism-based; design: dose 12.5 mg/kg, route subcutaneous; settings: in vivo; summary of the method: as §3
[25] = test system: Zone of skin; assay: fAUC (0-infinity) in immunocompetent SKH1 mouse skin at 50 mg/kg, sc; format: ADME, organism-based; design: dose 50 mg/kg, route subcutaneous; settings: in vivo; summary of the method: as §3
[26] = test system: Zone of skin; assay: fAUC (0-infinity) in Staphylococcus aureus infected immunocompetent SKH1 mouse skin at 50 mg/kg, sc; format: ADME, organism-based; design: dose 50 mg/kg, route subcutaneous; settings: in vivo; summary of the method: as §3
[27] = test system: Staphylococcus aureus; assay: Antimicrobial activity against methicillin-resistant Staphylococcus aureus OC 8525 infected in SKH1 mouse assessed as log change in bacterial colony forming unit per gram of skin tissue at 1.6 mg/kg/day, sc (reference value: 0.8 deltalog CFU); format: functional; settings: route subcutaneous
Summary of the method: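 Female hairless immunocompetent SKH1 mice were anaesthetised and injected s.c. with 0.2 ml Cytodex bead inoculum (0.1% vol/vol beads in BHI; 6.7–7.0 log10 CFU/mouse): MSSA OC 4172 in the left flank, MRSA OC 8525 in the right. Drug was given at 1, 3, 25 and 27 h post-infection. At 48 h, flank lesions were excised, weighed and homogenised in saline, then plated on TSA (18 h, 37°C). The value is Δlog CFU/g versus the inoculum, from 5 mice/dose, run twice and pooled.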

[28] = test system: Staphylococcus aureus; assay: Antimicrobial activity against methicillin-resistant Staphylococcus aureus OC 8525 infected immunocompetent SKH1 mouse assessed as lesion volume at 25 mg/kg/day, sc measured after 48 hrs postinfection (reference value: 1535 mm3); settings: route subcutaneous
[29] = test system: Staphylococcus aureus; assay: Antimicrobial activity against methicillin-resistant Staphylococcus aureus OC 8525 infected immunocompetent SKH1 mouse assessed as lesion volume at 1.6 mg/kg/day, sc measured after 48 hrs postinfection (reference value: 1535 mm3); settings: route subcutaneous
[30] = test system: Staphylococcus aureus; assay: Antimicrobial activity against methicillin-susceptible Staphylococcus aureus Smith OC 4172 infected immunocompetent SKH1 mouse assessed as lesion volume at 25 mg/kg/day, sc measured after 48 hrs postinfection (reference value: 1181 mm3); settings: route subcutaneous
[31] = test system: Staphylococcus aureus; assay: Antimicrobial activity against methicillin-susceptible Staphylococcus aureus Smith OC 4172 infected immunocompetent SKH1 mouse assessed as lesion volume at 6.2 mg/kg/day, sc measured after 48 hrs postinfection (reference value: 1181 mm3); settings: route subcutaneous

`Nc1nc(/C(=N/O)C(=O)N[C@@H]2C(=O)N3C(C(=O)O)=C(/C=C4\CCN([C@@H]5CCNC5)C4=O)CS[C@H]23)ns1` [CEFTOBIPROLE] gave an Activity [1] of 1593 mm3, an Activity [2] of 1028 mm3 and an Activity [3] of 373 mm3. It also gave a deltalog10CFU [4] of -1.1, a deltalog10CFU [5] of 1.7 and a deltalog10CFU [6] of -1.3. The “fT>MIC” value [7] was >4 h, the “fT>MIC” value [8] was 2.2 h and the “fT>MIC” value [9] was >17%. For the same compound, the “fT>MIC” value [10] was 13.8%, the “fT>MIC” value [11] was 9.1% and the half-life [12] was 13 min. For the same compound, the half-life [13] was 30 min, the fCmax [14] was 69 µg/mL and the fCmax [15] was 17 µg/g. The fAUC [16] was 2011 µg·min/mL, the MIC [17] was 0.25 µg/mL and the half-life [18] was 17 min. For the same compound, the Tmax [19] was 7.5 min, the Tmax [20] was 15 min and the Tmax [21] was 15 min. For the same compound, the fCmax [22] was 17 µg/mL, the fCmax [23] was 17 µg/g and the fAUC [24] was 481 µg·min/mL. It also gave a fAUC [25] of 668 µg·min/mL, a fAUC [26] of 652 µg·min/mL and a deltalog10CFU [27] of 0.3. It also gave an Activity [28] of 642 mm3, an Activity [29] of 1058 mm3 and an Activity [30] of 640 mm3. It also gave an Activity [31] of 885 mm3.
